In ChEMBL document CHEMBL1153554, “Mechanisms by which the G333D mutation in human immunodeficiency virus type 1 Reverse transcriptase facilitates dual resistance to zidovudine and lamivudine” (Antimicrob Agents Chemother, 2008):
pKd: −log10 of the molar value. Activity calls are given as the source filed them. The rule behind the calls is not given here.

Legend:
[1] = tested on: Human immunodeficiency virus type 1 reverse transcriptase (Human immunodeficiency virus 1), Q72547 [M41L,L210W,T215Y]; experiment: Binding affinity to 200 nM HIV1 LAI reverse transcriptase M41L/L210W/T215Y mutant assessed as ATP-mediated excision of zidovudine-monophosphate from chain terminated DNA/DNA template/primer duplex at 100 uM
Method in brief: (§1)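 Primer P20 (5′-³²P) on DNA template T57 was chain-terminated with WT RT and 100 μM AZT-TP (30 min, 37°C), gel-purified and reannealed. 200 nM active-site RT with 20 nM terminated T/P in 50 mM Tris-HCl pH 8.0, 50 mM KCl. Started with 3.0 mM ATP, 10 mM MgCl₂, 1 μM TTP and 5 μM ddCTP. Timed aliquots were run on 7 M urea-16% PAGE and phosphorimaged.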

[2] = tested on: Human immunodeficiency virus 1; experiment: (§2) Selectivity ratio of Kd for excision of zidovudine-monophosphate from chain terminated DNA/DNA template/primer duplex in 200 nM HIV1 LAI reverse transcriptase M41L/L210W/T215Y mutant to Kd for excision of zidovudine-monophosphate from chain terminated DNA/DNA template/primer duplex in 200 nM wild type HIV1 LAI reverse transcriptase by gel shift mobility assay
[3] = tested on: Human immunodeficiency virus 1; experiment: as §2, with “zidovudine-monophosphate” for “zidovudine-monophosphate from chain”, “duplex chain” for “duplex”, “in” for “in 200 nM”, “M41L/L210W/T215Y/M184V/G333D” for “M41L/L210W/T215Y”
[4] = tested on: Human immunodeficiency virus type 1 reverse transcriptase (Human immunodeficiency virus 1), Q72547 [M184V]; experiment: Binding affinity to HIV1 LAI reverse transcriptase M184V mutant assessed as ATP-mediated excision of zidovudine-monophosphate from chain terminated RNA/DNA template/primer duplex at 100 uM
Method in brief: (§3)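 The AZT-MP-terminated ³²P-P20 primer was annealed to a 35-nt RNA template (T35). 200 nM active-site RT with 20 nM T/P in 50 mM Tris-HCl pH 8.0, 50 mM KCl. Started with 3.0 mM ATP and 10 mM MgCl₂. Timed aliquots were quenched and separated on denaturing urea-PAGE, then phosphorimaged.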

[5] = biological target: Human immunodeficiency virus type 1 reverse transcriptase (Human immunodeficiency virus 1) (UniProt Q72547); experiment: Binding affinity to 200 nM wild type HIV1 LAI reverse transcriptase assessed as ATP-mediated excision of zidovudine-monophosphate from chain terminated DNA/DNA template/primer duplex at 100 uM; method in brief: as §1
[6] = tested on: Human immunodeficiency virus type 1 reverse transcriptase (Human immunodeficiency virus 1), Q72547 [M41L,L210W,T215Y]; experiment: Binding affinity to HIV1 LAI reverse transcriptase M41L/L210W/T215Y mutant assessed as ATP-mediated excision of zidovudine-monophosphate from chain terminated RNA/DNA template/primer duplex; method in brief: as §3
[7] = tested on: Human immunodeficiency virus type 1 reverse transcriptase (Human immunodeficiency virus 1), Q72547 [M41L,L210W,T215Y,M184V]; experiment: Binding affinity to 200 nM HIV1 LAI reverse transcriptase M41L/L210W/T215Y/M184V mutant assessed as ATP-mediated excision of zidovudine-monophosphate from chain terminated DNA/DNA template/primer duplex at 100 uM; method in brief: as §1
[8] = tested on: Human immunodeficiency virus 1; experiment: Binding affinity to HIV1 LAI reverse transcriptase M41L/L210W/T215Y/M184V/G333D mutant assessed as ATP-mediated excision of zidovudine-monophosphate from chain terminated RNA/DNA template/primer duplex; method in brief: as §3
[9] = tested on: Human immunodeficiency virus type 1 reverse transcriptase (Human immunodeficiency virus 1), Q72547 [M41L,L210W,T215Y,M184V]; experiment: Binding affinity to HIV1 LAI reverse transcriptase M41L/L210W/T215Y/M184V mutant assessed as ATP-mediated excision of zidovudine-monophosphate from chain terminated RNA/DNA template/primer duplex; method in brief: as §3
[10] = tested on: Human immunodeficiency virus type 1 reverse transcriptase (Human immunodeficiency virus 1), Q72547 [M184V]; experiment: Binding affinity to 200 nM HIV1 LAI reverse transcriptase M184V mutant assessed as ATP-mediated excision of zidovudine-monophosphate from chain terminated DNA/DNA template/primer duplex at 100 uM; method in brief: as §1
[11] = biological target: T1, Human immunodeficiency virus type 1 reverse transcriptase (Human immunodeficiency virus 1, UniProt Q72547, L210W/M184V/M41L/T215Y); experiment: Binding affinity to HIV1 LAI reverse transcriptase M41L/L210W/T215Y/M184V mutant assessed as ATP-mediated excision of zidovudine-monophosphate terminated DNA/DNA template/primer duplex chain at 100 uM by gel shift mobility assay
Method in brief: (§4)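 Native 4% PAGE in Tris-acetate pH 8.0 with 1 mM EDTA, 30 min at 100 V, room temperature. The shifted band was taken as a 1:1 RT-T/P complex to give Kd. Mean ± SD of three experiments.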

[12] = tested on: Human immunodeficiency virus 1; experiment: as §2, with “200 nM HIV1 LAI” for “200 nM wild type HIV1 LAI”, “reverse transcriptase M184V mutant by gel” for “reverse transcriptase by gel”
[13] = tested on: Human immunodeficiency virus 1; experiment: as §2, with “zidovudine-monophosphate” for “zidovudine-monophosphate from chain”, “duplex chain” for “duplex”, “in” for “in 200 nM”, “M184V” for “M41L/L210W/T215Y”
[14] = tested on: Human immunodeficiency virus 1; experiment: as §2, with “in” for “in 200 nM”, “M41L/L210W/T215Y/K65R/G333D” for “M41L/L210W/T215Y”
[15] = tested on: Human immunodeficiency virus 1; experiment: as §2, with “zidovudine-monophosphate” for “zidovudine-monophosphate from chain”, “duplex chain” for “duplex”, “in” for “in 200 nM”, “M41L/L210W/T215Y/K65R” for “M41L/L210W/T215Y”
[16] = tested on: Human immunodeficiency virus 1; experiment: as §2, with “zidovudine-monophosphate” for “zidovudine-monophosphate from chain”, “duplex chain” for “duplex”, “in” for “in 200 nM”, “M41L/L210W/T215Y/M184V” for “M41L/L210W/T215Y”
[17] = Binding affinity to HIV1 LAI reverse transcriptase M41L/L210W/T215Y/M184V/G333D mutant assessed as ATP-mediated excision of zidovudine-monophosphate terminated DNA/DNA template/primer duplex chain at 100 uM by gel shift mobility assay; design: species or system Human immunodeficiency virus 1; method in brief: as §4
[18] = tested on: Human immunodeficiency virus 1; experiment: as §2, with “zidovudine-monophosphate” for “zidovudine-monophosphate from chain”, “duplex chain” for “duplex”, “in” for “in 200 nM”
[19] = Binding affinity to HIV1 LAI reverse transcriptase M41L/L210W/T215Y/K65R/G333D mutant assessed as ATP-mediated excision of zidovudine-monophosphate terminated DNA/DNA template/primer duplex chain at 100 uM by gel shift mobility assay; design: species or system Human immunodeficiency virus 1; method in brief: as §4
[20] = tested on: Human immunodeficiency virus 1; experiment: Binding affinity to 200 nM HIV1 LAI reverse transcriptase M41L/L210W/T215Y/M184V/G333D mutant assessed as ATP-mediated excision of zidovudine-monophosphate from chain terminated DNA/DNA template/primer duplex at 100 uM; method in brief: as §1
[21] = biological target: Human immunodeficiency virus type 1 reverse transcriptase (Human immunodeficiency virus 1) (UniProt Q72547); experiment: Binding affinity to wild type HIV1 LAI reverse transcriptase assessed as ATP-mediated excision of zidovudine-monophosphate from chain terminated RNA/DNA template/primer duplex; method in brief: as §3
[22] = biological target: T2, Human immunodeficiency virus type 1 reverse transcriptase (Human immunodeficiency virus 1, UniProt Q72547, M184V); experiment: Binding affinity to HIV1 LAI reverse transcriptase M184V mutant assessed as ATP-mediated excision of zidovudine-monophosphate terminated DNA/DNA template/primer duplex chain at 100 uM by gel shift mobility assay; method in brief: as §4
[23] = biological target: T3, Human immunodeficiency virus type 1 reverse transcriptase (Human immunodeficiency virus 1, UniProt Q72547, L210W/M41L/T215Y); experiment: Binding affinity to HIV1 LAI reverse transcriptase M41L/L210W/T215Y mutant assessed as ATP-mediated excision of zidovudine-monophosphate terminated DNA/DNA template/primer duplex chain at 100 uM by gel shift mobility assay; method in brief: as §4
[24] = biological target: T4, Human immunodeficiency virus type 1 reverse transcriptase (Human immunodeficiency virus 1, UniProt Q72547); experiment: Binding affinity to wild type HIV1 LAI reverse transcriptase assessed as ATP-mediated excision of zidovudine-monophosphate terminated DNA/DNA template/primer duplex chain at 100 uM by gel shift mobility assay; method in brief: as §4
[25] = biological target: Human immunodeficiency virus type 1 reverse transcriptase (Human immunodeficiency virus 1, UniProt Q72547, K65R/L210W/M41L/T215Y); experiment: Binding affinity to HIV1 LAI reverse transcriptase M41L/L210W/T215Y/K65R mutant assessed as ATP-mediated excision of zidovudine-monophosphate terminated DNA/DNA template/primer duplex chain at 100 uM by gel shift mobility assay; method in brief: as §4
[26] = biological target: T1, Human immunodeficiency virus type 1 reverse transcriptase; experiment: Binding affinity to HIV1 LAI reverse transcriptase M41L/L210W/T215Y/M184V mutant
[27] = biological target: T2, Human immunodeficiency virus type 1 reverse transcriptase; experiment: Binding affinity to HIV1 LAI reverse transcriptase M184V mutant
[28] = biological target: T3, Human immunodeficiency virus type 1 reverse transcriptase; experiment: Binding affinity to HIV1 LAI reverse transcriptase M41L/L210W/T215Y mutant
[29] = biological target: T4, Human immunodeficiency virus type 1 reverse transcriptase; experiment: Binding affinity to wild type HIV1 LAI reverse transcriptase
Method in brief: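 Bacterially expressed, purified RT, corrected for active-site concentration, preincubated at 400 nM with 40 nM 5′-³²P-labelled 20-nt DNA primer annealed to a 57-nt DNA template in 50 mM Tris-HCl pH 7.5, 50 mM KCl. It was then rapid-quench mixed 1:1 with nucleotide in the same buffer plus 20 mM MgCl₂. EDTA quench at 10 ms–30 min; urea-PAGE. k_obs fitted single-exponential; K_d from hyperbolic k_obs-versus-concentration fit.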

[30] = tested on: Human immunodeficiency virus type 1 reverse transcriptase (Human immunodeficiency virus 1), Q72547 [M41L,L210W,T215Y]; experiment: Ratio of Kpol to Kd for HIV1 LAI reverse transcriptase M41L/L210W/T215Y mutant
Method in brief: (§5)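 Pre-steady-state rapid quench: 400 nM active-site RT and 40 nM ³²P-P20/T57 DNA T/P were preincubated in 50 mM Tris-HCl pH 7.5, 50 mM KCl, then mixed with nucleotide in the same buffer containing 20 mM MgCl₂. Quenched with 0.3 M EDTA from 10 ms to 30 min, run on urea-PAGE. kobs came from single-exponential fits; kpol and Kd came from a hyperbolic fit versus nucleotide concentration.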

[31] = tested on: Human immunodeficiency virus type 1 reverse transcriptase (Human immunodeficiency virus 1), Q72547 [M184V]; experiment: Resistance (selectivity ratio) of HIV1 LAI reverse transcriptase M184V mutant relative to wild type
[32] = tested on: Human immunodeficiency virus 1; experiment: Binding affinity to HIV1 LAI reverse transcriptase M41L/L210W/T215Y/M184V/G333D mutant relative to wild type
[33] = tested on: Human immunodeficiency virus type 1 reverse transcriptase (Human immunodeficiency virus 1), Q72547 [M41L,L210W,T215Y,M184V]; experiment: Binding affinity to HIV1 LAI reverse transcriptase M41L/L210W/T215Y/M184V mutant relative to wild type
[34] = Binding affinity to HIV1 LAI reverse transcriptase M41L/L210W/T215Y/M184V/G333D mutant; design: species or system Human immunodeficiency virus 1
[35] = tested on: Human immunodeficiency virus 1; experiment: Ratio of Kpol to Kd for HIV1 LAI reverse transcriptase M41L/L210W/T215Y/M184V/G333D mutant; method in brief: as §5
[36] = tested on: Human immunodeficiency virus type 1 reverse transcriptase (Human immunodeficiency virus 1), Q72547 [M41L,L210W,T215Y]; experiment: Binding affinity to HIV1 LAI reverse transcriptase M41L/L210W/T215Y mutant relative to wild type
[37] = biological target: Human immunodeficiency virus type 1 reverse transcriptase (Human immunodeficiency virus 1) (UniProt Q72547); experiment: Ratio of Kpol to Kd for wild type HIV1 LAI reverse transcriptase; method in brief: as §5
[38] = tested on: Human immunodeficiency virus type 1 reverse transcriptase (Human immunodeficiency virus 1), Q72547 [M41L,L210W,T215Y,M184V]; experiment: Ratio of Kpol to Kd for HIV1 LAI reverse transcriptase M41L/L210W/T215Y/M184V mutant; method in brief: as §5
[39] = tested on: Human immunodeficiency virus type 1 reverse transcriptase (Human immunodeficiency virus 1), Q72547 [M184V]; experiment: Ratio of Kpol to Kd for HIV1 LAI reverse transcriptase M184V mutant; method in brief: as §5

Cc1cn([C@H]2C[C@H](N=[N+]=[N-])[C@@H](COP(=O)(O)O)O2)c(=O)[nH]c1=O [AZIDOTHYMIDINE MONOPHOSPHATE]
Activity [1]: Active | fold change (FC) [2]: 4 | Ratio [3]: 2.3 | Activity [4]: inactive | Activity [5]: Active | Activity [6]: Active | Activity [7]: Active | Activity [8]: Active | Activity [9]: Active | Activity [10]: Active | pKd [11]: 7.01 | fold change (FC) [12]: 4 | Ratio [13]: 3.8 | Ratio [14]: 1.1 | Ratio [15]: 1 | Ratio [16]: 5 | pKd [17]: 7.34 | Ratio [18]: 1 | pKd [19]: 7.65 | Activity [20]: Active | Activity [21]: inactive | pKd [22]: 7.11 | pKd [23]: 7.73 | pKd [24]: 7.70 | pKd [25]: 7.69

Cc1cn([C@H]2C[C@H](N=[N+]=[N-])[C@@H](CO[P@](=O)(O)O[P@](=O)(O)OP(=O)(O)O)O2)c(=O)[nH]c1=O [ZIDOVUDINE TRIPHOSPHATE]
pKd [26]: 5.46 | pKd [27]: 5.54 | pKd [28]: 5.94 | pKd [29]: 5.70

Nc1ccn([C@@H]2CS[C@H](COP(=O)(O)OP(=O)(O)OP(=O)(O)O)O2)c(=O)n1 [LAMIVUDINE TRIPHOSPHATE]
pKd [26]: 5.01 | Ratio [30]: 0.04 | pKd [27]: 5.09 | fold resistance [31]: 48.8 | fold change (FC) [32]: 116 | fold change (FC) [33]: 61.8 | pKd [34]: 4.75 | Ratio [35]: 0.00028 | fold change (FC) [36]: 1.5 | Ratio [37]: 0.06 | Ratio [38]: 0.0004 | Ratio [39]: 0.00061 | pKd [28]: 6.37 | pKd [29]: 6.43
